Measured values as given in ChEMBL document CHEMBL1155811, “Bioactive brominated metabolites from the Red Sea sponge Pseudoceratina arabica” (2008).
The source made the active and inactive calls. No cut-off for these calls is given here.

What was measured:
[1] = system: Klebsiella pneumoniae; assay: Antibacterial activity against Klebsiella pneumoniae ATCC 10032 assessed as inhibition zone at 1 mg after 24 hrs by agar diffusion method; format: functional; settings: ATCC 10032, 24 h, read-out: IZ
Procedure, shortened: (§1)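 Agar diffusion (cup method). Each compound, 1 mg dissolved in 1 mL DMF; 100 µL of this solution was placed in cups cut in seeded agar. Plates were incubated at 37 °C for 24 h and the inhibition zone was measured.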

[2] = system: HCT-116; assay: Cytotoxicity against human HCT116 cells at 10 ug/mL by MTT assay; format: functional, cell-based
[3] = system: Jejunum; assay: Parasympatholytic activity in isolated rabbit jejunum assessed as decrease in nicotine-induced intestinal contraction; format: functional, tissue-based; settings: Oryctolagus cuniculus
Procedure, shortened: (§2)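 Isolated rabbit jejunum. Compounds in distilled H2O (1.0 mg/mL stock), used at 1/1000 and 1/100 dilutions. Normal contractions recorded first. Then 0.1 mL nicotine (1/1000 dilution) or 10 gamma acetylcholine (0.1 mL of 1/10 000 dilution) added after the compound. Change in intestinal contraction recorded.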

[4] = system: Jejunum; assay: Parasympatholytic activity in isolated rabbit jejunum assessed as decrease in 10gamma-acetylcholine induced intestinal contraction; format: functional, tissue-based; settings: Oryctolagus cuniculus; procedure, shortened: as §2
[5] = system: Heart; assay: Parasympatholytic activity in isolated perfused rabbit heart assessed as decrease in nicotine-induced effect; format: functional, tissue-based; settings: Oryctolagus cuniculus
Procedure, shortened: (§3)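 Rabbit heart perfused by modified Langendorff method. Normal contractions recorded and receptors (nicotinic, muscarinic, histaminergic, adrenergic) checked. Compound added at 1/100 dilution of 1.0 mg/mL aqueous stock. Then 0.1 mL nicotine (1/1000 dilution of 1 mL/100 mL H2O) or 10 gamma acetylcholine (0.1 mL of 1/10 000 dilution of 1 g/100 mL H2O) given; change in contraction recorded.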

[6] = system: Heart; assay: Parasympatholytic activity in isolated perfused rabbit heart assessed as decrease in 10gamma-acetylcholine induced effect; format: functional, tissue-based; settings: Oryctolagus cuniculus; procedure, shortened: as §3
[7] = system: Staphylococcus aureus; assay: Antibacterial activity against Staphylococcus aureus ATCC 6538P assessed as inhibition zone at 1 mg after 24 hrs by agar diffusion method; format: functional; settings: read-out: IZ; procedure, shortened: as §1
[8] = system: Pseudomonas aeruginosa; assay: Antibacterial activity against Pseudomonas aeruginosa ATCC 9027 assessed as inhibition zone at 1 mg after 24 hrs by agar diffusion method; format: functional; settings: ATCC 9027, 24 h, read-out: IZ; procedure, shortened: as §1
[9] = system: Candida albicans; assay: Antifungal activity against Candida albicans ATCC 2091 assessed as inhibition zone at 1 mg after 24 hrs by agar diffusion method; format: functional; settings: ATCC 2091, 24 h, read-out: IZ
Procedure, shortened: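 Agar diffusion (cup) assay; Candida albicans ATCC 2091. Compound 1 mg dissolved in 1 mL DMF, 100 µL placed per cup; incubated 37 °C for 24 h; inhibition zone measured in mm.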

`COc1c(Br)cc(O)c(O)c1C=O` was tested, and the zone of inhibition at 1000 µg/disc [1] was 3 mm and the Activity [2] was “Not toxic”.

`C[N+]1=C2C=C(N)C(=O)c3[nH]cc(c32)CC1` was tested, and the Activity [2] was “Not toxic”.

In the case of `N#CC(=O)NCCCOc1c(Br)cc(CCN)cc1Br`, the Activity [2] is reported as “Not toxic”.

For `NCCCOc1c(Br)cc(C(O)CN)cc1Br` (stereo not drawn), the Activity [2] was “Not toxic”.

In the case of `NCCCOc1c(Br)cc(CCN)cc1Br`, the Activity [3] is reported as “Active”, the Activity [4] is reported as “Active” and the Activity [5] is reported as “Active”. For the same compound, the Activity [6] was “Active” and the Activity [2] was “Not toxic”.

`CCOC(=O)c1c(O)c(O)cc(Br)c1OC` [CERATINOPHENOL A] was tested, and the zone of inhibition at 1000 µg/disc [7] was 7 mm, the zone of inhibition at 1000 µg/disc [8] was 4 mm and the zone of inhibition at 1000 µg/disc [1] was 3 mm. The zone of inhibition at 1000 µg/disc [9] was 2 mm and the Activity [2] was “Not toxic”.

For `NCCc1cc(Br)c(OCCCNC(=O)C(N)=O)c(Br)c1` [MOLOKA'IAKITAMIDE], the Activity [3] was “Active”, the Activity [4] was “Active” and the Activity [5] was “Active”. The Activity [6] was “Active”, the zone of inhibition at 1000 µg/disc [9] was 3 mm and the Activity [2] was “Not toxic”.

`COC1=C(Br)C[C@]2(OC=C1Br)ON=C(C(=O)NCCCOc1c(Br)cc(CCN)cc1Br)[C@@H]2O` [PSAMMAPLYSIN A] was tested, and the zone of inhibition at 1000 µg/disc [1] was 3 mm and the Activity [2] was “Not toxic”.
